Columns and labels:
Assay type in all cases: functional
Enterococcus faecalis = assay: Minimal inhibitory concentration against Streptococcus faecalis
How it was run: (§1)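 Microtiter broth dilution MIC assay. Strains: S. aureus, S. faecalis, E. coli, P. vulgaris and C. albicans were wild-type clinical isolates; S. cerevisiae ATCC 7752, A. fumigatus ATCC 28212, A. niger ATCC 16404 and M. mucedo ATCC 7941.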

Proteus vulgaris = assay: Minimal inhibitory concentration against Proteus vulgaris; how it was run: as §1
Staphylococcus aureus = assay: Minimal inhibitory concentration against Staphylococcus aureus; how it was run: as §1
Escherichia coli = assay: Minimal inhibitory concentration against Escherichia coli; how it was run: as §1
Candida albicans = assay: Minimal inhibitory concentration against Candida albicans; how it was run: as §1
Aspergillus niger = assay: Minimal inhibitory concentration against Aspergillus niger; how it was run: as §1
Saccharomyces cerevisiae = assay: Minimal inhibitory concentration against Saccharomyces cerevisiae; how it was run: as §1
Aspergillus fumigatus = assay: Minimal inhibitory concentration against Aspergillus fumigatus; how it was run: as §1
Mucor mucedo = assay: Minimal inhibitory concentration against Mucor mucedo; how it was run: as §1

Row | SMILES | MIC (Enterococcus faecalis) | MIC (Proteus vulgaris) | MIC (Staphylococcus aureus) | MIC (Escherichia coli) | MIC (Candida albicans) | MIC (Aspergillus niger) | MIC (Saccharomyces cerevisiae) | MIC (Aspergillus fumigatus) | MIC (Mucor mucedo)
1 | CCCCCCCCCCCCCOC(=O)C[C@H](C[N+](C)(C)C)OC(=O)CCCCCCC.[Cl-] | 6.25 mg/L | > 100 mg/L | 6.25 mg/L | > 100 mg/L |  |  |  |  | 
2 | CCCCCCCCCCC(=O)O[C@H](CC(=O)OCCCCCCC(F)(F)C(F)(F)C(F)(F)C(F)(F)F)C[N+](C)(C)C.[Cl-] |  | > 100 mg/L | 12.5 mg/L | > 100 mg/L | 12.5 mg/L | 12.5 mg/L | 12.5 mg/L | 25 mg/L | 50 mg/L
3 | CCCCCCCCCCCOC(=O)C[C@H](C[N+](C)(C)C)OC(=O)CCCCCCC.[Cl-] | 3.12 mg/L | > 100 mg/L | 3.12 mg/L | 25 mg/L |  |  | > 100 mg/L |  | 
4 | CCCCCCCCCCCCOC(=O)C[C@H](C[N+](C)(C)C)OC(=O)CC(C)C.[Cl-] | 3.12 mg/L | > 100 mg/L | 3.12 mg/L | 100 mg/L |  |  | 1.56 mg/L |  | 
5 | CCCCCCCCCCCCOC(=O)C[C@H](C[N+](C)(C)C)OC(=O)C(C)C.[Cl-] | 3.12 mg/L | 100 mg/L | 6.25 mg/L | 25 mg/L |  |  |  |  | 
6 | CCCCCCCOC(=O)C[C@H](C[N+](C)(C)C)OC(=O)CCCCCCCCCBr.[Cl-] | 3.12 mg/L | 100 mg/L | 3.12 mg/L | 50 mg/L | 3.12 mg/L | 6.25 mg/L | > 100 mg/L | 6.25 mg/L | 25 mg/L
7 | CCCCCCCCCCCCCOC(=O)C[C@H](C[N+](C)(C)C)OC(=O)CC(C)C.[Cl-] | 1.56 mg/L | 100 mg/L | 3.12 mg/L | 100 mg/L |  |  |  |  | 
8 | CCCCCCCCCCCCCCCCOC(=O)C[C@H](C[N+](C)(C)C)OC(=O)CC(C)C.[Cl-] | 3.12 mg/L | > 100 mg/L | 6.25 mg/L | > 100 mg/L |  |  | 3.12 mg/L |  | 
9 | CCCCCCCCCCCOC(=O)C[C@H](C[N+](C)(C)C)OC(=O)CC(C)C.[Cl-] | 3.12 mg/L | 50 mg/L | 6.25 mg/L | 25 mg/L |  |  |  |  | 
10 | CCCCCCCCCCCOC(=O)C[C@H](C[N+](C)(C)C)OC(=O)CCCCCCCCCC.[Cl-] | 3.12 mg/L | > 100 mg/L | > 100 mg/L | > 100 mg/L |  |  | > 100 mg/L |  | 
11 | CCCCCCCCCCCCCOC(=O)C[C@H](C[N+](C)(C)C)OC(=O)CCCCCC.[Cl-] | 3.12 mg/L | > 100 mg/L | 6.25 mg/L | > 100 mg/L |  |  |  |  | 
12 | CC(C)CC(=O)O[C@H](CC(=O)OCCCCCCC(F)(F)C(F)(F)C(F)(F)C(F)(F)F)C[N+](C)(C)C.[Cl-] | 6.25 mg/L | 100 mg/L | 12.5 mg/L | > 100 mg/L | 12.5 mg/L | 50 mg/L | 25 mg/L | 100 mg/L | 50 mg/L
13 | CCCCCCCCCCCC(=O)O[C@H](CC(=O)OCCC(F)(F)C(F)(F)C(F)(F)C(F)(F)C(F)(F)C(F)(F)F)C[N+](C)(C)C.[Cl-] | > 100 mg/L | > 100 mg/L | > 100 mg/L | > 100 mg/L | > 100 mg/L | > 100 mg/L | > 100 mg/L | > 100 mg/L | > 100 mg/L
14 | CCCCCCCOC(=O)C[C@H](C[N+](C)(C)C)OC(=O)CCOc1ccccc1.[Cl-] | > 100 mg/L | > 100 mg/L | > 100 mg/L | > 100 mg/L | > 100 mg/L | > 100 mg/L | > 100 mg/L | > 100 mg/L | > 100 mg/L
15 | CCCCCCCCCCOC(=O)C[C@H](C[N+](C)(C)C)OC(=O)CCCCCC.[Cl-] | 3.12 mg/L | 50 mg/L | 3.12 mg/L | 25 mg/L | 3.12 mg/L | 25 mg/L | 3.12 mg/L | 25 mg/L | 50 mg/L
16 | CCCCCCCCCCCCCOC(=O)C[C@H](C[N+](C)(C)C)OC(=O)C(C)CCCC.[Cl-] (stereo partly specified) | 6.25 mg/L | > 100 mg/L | 6.25 mg/L | > 100 mg/L |  |  |  |  | 
17 | CCCCCCCCOC(=O)C[C@H](C[N+](C)(C)C)OC(=O)CC(C)C.[Cl-] | 50 mg/L | > 100 mg/L | 50 mg/L | > 100 mg/L | > 100 mg/L | > 100 mg/L | > 100 mg/L | > 100 mg/L | > 100 mg/L
18 | CCCCCCCCCCCOC(=O)C[C@H](C[N+](C)(C)C)OC(=O)CCCBr.[Cl-] | 3.12 mg/L | 100 mg/L | 6.25 mg/L | 50 mg/L | 3.12 mg/L | 12.5 mg/L | 3.12 mg/L | 12.5 mg/L | 25 mg/L
19 | CCCCCCCCCCCOC(=O)C[C@@H](O)C[N+](C)(C)C.[Cl-] | 25 mg/L | > 100 mg/L | 12.5 mg/L | > 100 mg/L | > 100 mg/L | > 100 mg/L | > 100 mg/L | > 100 mg/L | > 100 mg/L
20 | CCCCCCCCCCOC(=O)C[C@H](C[N+](C)(C)C)OC(=O)CC(C)C.[Cl-] | 6.25 mg/L | > 100 mg/L | 12.5 mg/L | 50 mg/L | 3.12 mg/L | 25 mg/L | 3.12 mg/L | 50 mg/L | 100 mg/L
21 | CCCCCCCCCCCCCCCCOC(=O)C[C@@H](O)C[N+](C)(C)C.[Cl-] | 3.12 mg/L | > 100 mg/L | 6.25 mg/L | > 100 mg/L | 6.25 mg/L | 3.12 mg/L | > 100 mg/L | 6.25 mg/L | 6.25 mg/L
22 | CCCCCCCCCCCOC(=O)C[C@H](C[N+](C)(C)C)OC(=O)CCC(C)C.[Cl-] | 1.56 mg/L | > 100 mg/L | 3.12 mg/L | 25 mg/L |  |  |  |  | 
23 | CCCCCCCCCCCCCOC(=O)C[C@H](C[N+](C)(C)C)OC(=O)CCCCCCCC.[Cl-] | 6.25 mg/L | > 100 mg/L | 12.5 mg/L | > 100 mg/L | 12.5 mg/L | 25 mg/L | 12.5 mg/L | 100 mg/L | 50 mg/L
24 | CCCCCCCCCCCOC(=O)C[C@H](C[N+](C)(C)C)OC(=O)CCCCCC.[Cl-] | 1.56 mg/L | 100 mg/L | 3.12 mg/L | 25 mg/L | 3.12 mg/L | 3.12 mg/L | 3.12 mg/L | 3.12 mg/L | 6.25 mg/L
25 | CC(C)CC(=O)O[C@H](CC(=O)OCCCCCCCCCCCBr)C[N+](C)(C)C.[Cl-] | 6.25 mg/L | 100 mg/L | 12.5 mg/L | 100 mg/L | 6.25 mg/L | 50 mg/L | > 100 mg/L | 25 mg/L | 50 mg/L
26 | CCCCCCCCOC(=O)C[C@H](C[N+](C)(C)C)OC(=O)CCCCCCCC.[Cl-] | 3.12 mg/L | 50 mg/L | 3.12 mg/L | 25 mg/L | 3.12 mg/L | 6.25 mg/L | 3.12 mg/L | 12.5 mg/L | 25 mg/L
27 | CCCCCCCCCCCCOC(=O)C[C@H](C[N+](C)(C)C)OC(=O)CCCCCC.[Cl-] | 1.56 mg/L | > 100 mg/L | 3.12 mg/L | > 100 mg/L | 3.12 mg/L | 6.25 mg/L | 3.12 mg/L | 3.12 mg/L | 12.5 mg/L

— ChEMBL document CHEMBL1131640, “L-carnitine esters as "soft", broad-spectrum antimicrobial amphiphiles” (J Med Chem, 1998)
